Laboratory results from the EternaBench riboswitch data.

System: MS2 coat protein
Assay: apparent Kd, MS2 coat protein; higher = weaker binding; RNA-MaP array; FMN 200 µM where present
Procedure, shortened: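 Green signal from SNAP-549-labelled MS2 coat protein was normalised to red-channel RNA signal and to the median Fmax of control clusters. The protein was titrated from 0.7 or 1.5 nM, doubling to 3 µM, without and then with constant ligand, over designs transcribed by stalled E. coli RNA polymerase on Illumina sequencing-chip clusters, in 100 mM Tris-HCl pH 7.5, 80 mM KCl, 4 mM MgCl2, BSA, DTT, yeast tRNA and Tween-20. The apparent Kd is the median of filtered per-cluster binding-curve fits.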

[1] = designed as: OFF switch for flavin mononucleotide, no ligand
[2] = ligand present: flavin mononucleotide, designed as: OFF switch for flavin mononucleotide
[3] = designed as: ON switch for flavin mononucleotide, no ligand
[4] = ligand present: flavin mononucleotide, designed as: ON switch for flavin mononucleotide

For “GGGAUCACCGUCAGGAUAUGUGACCGUACUAUCGGGCAGAAGGGACAUGAGGAUCACCCAUGUUGUCGUAGACU”, the “apparent Kd” value [1] was 20.7 nM and the “apparent Kd” value [2] was 58.1 nM.

For “AAUAUAAAGAGCUGGCUCCAAAUAACAUGAGGAUCACCCAUGUAGGAUAUCAGCACGAUAAGUGCUGAGAAGGACAUCCAGCUC”, the “apparent Kd” value [1] was 15 nM and the “apparent Kd” value [2] was 15.6 nM.

In the case of “UUACAUACAAAGGUACAUGAGGAUCACCCAUGUUUGUUGGGAAGAAGGGUAACAGUACUACACAUACAGGAUAUUUCACAAAUA”, the “apparent Kd” value [3] is reported as 86.8 nM and the “apparent Kd” value [4] is reported as 56.4 nM.

With “CUUGUUUAUGUGAGGAUAUACUGUUAGUAAUGUUUGUAGAAGGUACAUGAGGAUCACCCAUGUUUAUUUUUUUU” the “apparent Kd” value [1] was 20.5 nM and the “apparent Kd” value [2] was 19.7 nM.

For “AAACACAAACAUGAGGAUCACCCAUGUGGCGAAAGCCUUGGGAGAAGGGCGAUUGCAAAGCAAUCGCAGGAUAUUCGUAUUGUG”, the “apparent Kd” value [3] was 370 nM and the “apparent Kd” value [4] was 26.9 nM.

With “AUAAUGGUAGGAUAUACAUGGAUAUACAUUCAUGUGGACCUACAUGAGGAUCACCCAUGUAGAAGGACCAUGAA” the “apparent Kd” value [1] was 33.9 nM and the “apparent Kd” value [2] was 28.6 nM.

For “GUUUUUCCUCAUGUACAUGAGGAACAUGAGGAUCACCCAUGUAGAAGGAUUUCCCUUAAAUUAAGAUAGGAUAUACAUAUAUUU”, the “apparent Kd” value [1] was 102 nM and the “apparent Kd” value [2] was 59.3 nM.

“UUGUUGUGAGGAUAUCCAAUAUAUGACAUGAGGAUCACCCAUGUUUCCACUCGUACCUCCGGAGAAGGCACUUAGU” was tested, and the “apparent Kd” value [1] was 29.2 nM and the “apparent Kd” value [2] was 27.9 nM.

“AAGGAGUAAGGAUAUGCUGCUCGUCACUUGCGUGAUGAGUAGCAGAAGGUACAUGAGGAUCACCCAUGUAAAGA” was tested, and the “apparent Kd” value [1] was 27.4 nM and the “apparent Kd” value [2] was 20.1 nM.

In the case of “AGUGUCAUCGAGAAGGCUUCAACAUGAGGAUCACCCAUGUUGUAAUAUGGGAGGAUAUCGAUGAUACAGCUACGUUUCGUAGCA”, the “apparent Kd” value [3] is reported as 7 nM and the “apparent Kd” value [4] is reported as 5.03 nM.

With “GGAGGACAUGAGGAUCACCCAUGUGGAUGGGCGCUAGGAUAUGCGAGAGGGAAGAGUGGAGCAGAAGGAGUGGGUU” the “apparent Kd” value [3] was 50.8 nM and the “apparent Kd” value [4] was 47.3 nM.

For “UGUGCGUUGAUCUUCGAUCGGAGUACAUGAGGAUCACCCAUGUAGGAUAUUCAAAGACGCAGAUAGAAGAAGGACAUCGGUUUA”, the “apparent Kd” value [1] was 11.9 nM and the “apparent Kd” value [2] was 11.1 nM.

With “CAUUAAUUCAUUAUAGUAAUUAUACAGGAUAUGUAACAUGAGGAUCACCCAUGUAUUCUUGGUAAACAGAAGGGUAUUACAAGU” the “apparent Kd” value [1] was 13.7 nM and the “apparent Kd” value [2] was 12.8 nM.

In the case of “AAAACUUCAGAGAAGGACCCAUUGGCGUAAUGGGUAGGAUAUCUGACUUGAGGUGUCCUGACAUGAGGAUCACCCAUGUAUAAA”, the “apparent Kd” value [1] is reported as 381 nM and the “apparent Kd” value [2] is reported as 46 nM.

For “UUUACGUGAGGAUAUGCGAAUAGUACGUAAGUCAUACAGACGCAGAAGGCACAUGAGGAUCACCCAUGUGAACC”, the “apparent Kd” value [1] was 22.7 nM and the “apparent Kd” value [2] was 80.4 nM.

With “GCGAUGUUAGGAUAUUGCAUGUAGUGGGUUCCCAGCUGCGUUAAGAAGGGACAUGAGGAUCACCCAUGUGAUGA” the “apparent Kd” value [1] was 497 nM and the “apparent Kd” value [2] was 384 nM.

For “AAGCCUCUUGUCAGGAUAUCUGUCGGUCCUCCAAGAGAGAAGGGACAUGAGGAUCACCCAUGUAAGCCCAGGGA”, the “apparent Kd” value [1] was 16.1 nM and the “apparent Kd” value [2] was 27.9 nM.

With “AAACACAAACAUGAGGAUCACCCAUGUUAUGAAGAUACUGGGAGAAGGGCGAUUGCAAAGCAAUCGCAGGAUAUUCGUAUUGUG” the “apparent Kd” value [3] was 50.4 nM and the “apparent Kd” value [4] was 14.5 nM.

In the case of “GUUGUGUGAGGAUAUGCCUGGCCGUGAGGCCAGGUUGGGUGGCAGAAGGUACAUGAGGAUCACCCAUGUACGGG”, the “apparent Kd” value [1] is reported as 30 nM and the “apparent Kd” value [2] is reported as 22.7 nM.

With “UUUUACGUUUCGUAGCAGUGUCAUCGAGAAGGCCCUGACAUGAGGAUCACCCAUGUUGUUACAUGGGAGGAUAUCGAUGAUAAA” the “apparent Kd” value [3] was 15.9 nM and the “apparent Kd” value [4] was 5.75 nM.

For “GGGCGUGAAGGAUAUACAUGAGGAUCACCCAUGUGGGAGGAGAGUGGUGAGGAGGCUGGUAGAAGGUCAGGAGG”, the “apparent Kd” value [1] was 39.1 nM and the “apparent Kd” value [2] was 32.9 nM.

With “GCUGACGAUGUAGGAUAUCAGUAUAAUAAAUACUGAGAAGGACAUGAGGAUCACCCAUGUAAAACUCCGUCAGCGAGGAAACUC” the “apparent Kd” value [1] was 16.6 nM and the “apparent Kd” value [2] was 19.4 nM.

In the case of “AAAAUCAAAUGAGGAUAUUCAUACACUACAUACGGAGAAGGCAUACAAUCAUGAGGACAUGAGGAUCACCCAUGUUGUGACCAU”, the “apparent Kd” value [3] is reported as 29.9 nM and the “apparent Kd” value [4] is reported as 20.9 nM.
